Experimental data reported in ChEMBL document CHEMBL3751754, “In vitro efficacy of 2,N-bisarylated 2-ethoxyacetamides against Plasmodium falciparum” (Bioorg Med Chem Lett, 2016).

Experiments:
Plasmodium falciparum [1] = test: Antiplasmodial activity against mefloquine-resistant Plasmodium falciparum D6 assessed as inhibition of [3H]-hypoxanthine uptake after 48 hrs by liquid scintillation counting analysis; format: functional, organism-based
Procedure, shortened: (§1)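 IC50 from inhibition of [3H]hypoxanthine uptake by P. falciparum W2 or D6 parasites. Values come from a single experiment.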

Plasmodium falciparum [2] = test: Antiplasmodial activity against chloroquine, quinine and pyrimethamine-resistant Plasmodium falciparum W2 assessed as inhibition of [3H]-hypoxanthine uptake after 48 hrs by liquid scintillation counting analysis; format: functional, organism-based; procedure, shortened: as §1
Plasmodium falciparum [3] = test: Resistant index, ratio of IC50 for chloroquine, quinine and pyrimethamine-resistant Plasmodium falciparum W2 to IC50 for mefloquine-resistant Plasmodium falciparum D6; format: functional
Procedure, shortened: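 Index is W2 IC50 divided by D6 IC50. Each IC50 is from inhibition of [3H]hypoxanthine uptake in a single experiment.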

[4] = Half life in human liver microsomes at 25 uM by LC-MS analysis; format: ADME
Procedure, shortened: (§2)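 Test compound at 25 µM with pooled human liver microsomes (0.5 mg/mL total protein) in 0.1 M sodium phosphate, pH 7.4. An NADPH-regenerating system was included (1.25 mM NADP+, 3.3 mM glucose-6-phosphate, 3.3 mM MgCl2). Reaction was started with glucose-6-phosphate dehydrogenase (1 unit/mL final). Parent remaining at various time points was measured by LC-MS. Half-life assumed first-order decay; values from one experiment.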

[5] = Half life in mouse liver microsomes at 25 uM by LC-MS analysis; format: ADME
[6] = Bio-transformation in human liver microsomes at 25 uM after 30 mins by LC-MS analysis; format: ADME; settings: read-out: Drug metabolism; procedure, shortened: as §2

Structure (SMILES) | IC50 (Plasmodium falciparum [1]) | IC50 (Plasmodium falciparum [2]) | Ratio IC50 (Plasmodium falciparum [3]) | half-life at 25 µM [4] | half-life at 25 µM [5] | metabolised at 0.5 h, 25 µM [6]
CCOC(C(=O)Nc1ccc(Cl)cc1Cl)c1cnc2ccccc2c1 (stereo not drawn) | 4.5 µM | 2 µM | 0.43 | > 60 min | > 60 min | 
CCOC(C(=O)Nc1cc(Cl)ccc1Cl)c1cnc2ccccc2c1 (stereo not drawn) | 14 µM | 14 µM | 1.1 |  |  | 
CCOC(C(=O)Nc1ccnc2ccccc12)c1cc(Cl)ccc1Cl (stereo not drawn) | 12 µM | 14 µM | 1.2 |  |  | 
CCOC(C(=O)Nc1ccnc2ccccc12)c1ccc(Cl)cc1Cl (stereo not drawn) | 14 µM | 15 µM | 1 |  |  | 
CCOC(C(=O)Nc1ccc2ccccc2n1)c1ccc(Cl)cc1Cl (stereo not drawn) | 15 µM | 14 µM | 0.88 |  |  | 
O=C(/C=C/c1ccc(Cl)cc1)c1ccc(Cl)cc1 [4',4-DICHLOROCHALCONE] | 2.6 µM | 5.3 µM | 2 |  |  | 85%
CCOC(C(=O)Nc1cccc2cccnc12)c1ccc(Cl)c(Cl)c1 (stereo not drawn) | 20 µM | 16 µM | 0.84 |  |  | 
CCOC(C(=O)Nc1cccc2cccnc12)c1ccc(Cl)cc1Cl (stereo not drawn) | > 27 µM | > 27 µM |  |  |  | 
O=C(/C=C/c1cnc2ccccc2c1)c1cc(Cl)ccc1Cl |  |  |  |  |  | 100%
CCOC(C(=O)Nc1ccc2ncccc2c1)c1ccc(Cl)cc1Cl (stereo not drawn) | 15 µM | 14 µM | 0.92 |  |  | 
O=C(/C=C/c1ccnc2ccccc12)c1cc(Cl)ccc1Cl |  |  |  |  |  | 100%
CCOC(C(=O)Nc1cccc2ncccc12)c1cc(Cl)ccc1Cl (stereo not drawn) | 11 µM | 15 µM | 1.4 |  |  | 
CCOC(C(=O)Nc1cccc2cccnc12)c1cc(Cl)ccc1Cl (stereo not drawn) | 14 µM | > 27 µM |  |  |  | 
CCOC(C(=O)Nc1cccc2ncccc12)c1ccc(Cl)cc1Cl (stereo not drawn) | > 27 µM | > 27 µM |  |  |  | 
O=C(/C=C/c1ccnc2ccccc12)c1ccc(Cl)c(Cl)c1 |  |  |  |  |  | 100%
CCOC(C(=O)Nc1ccc2ccccc2n1)c1cc(Cl)ccc1Cl (stereo not drawn) | 19 µM | > 27 µM |  |  |  | 
CCOC(C(=O)Nc1ccc2ncccc2c1)c1ccc(Cl)c(Cl)c1 (stereo not drawn) | 7.7 µM | 9.1 µM |  |  |  | 
CCOC(C(=O)Nc1cnc2ccccc2c1)c1ccc(Cl)cc1Cl (stereo not drawn) | 9.8 µM | 27 µM | 2.7 |  |  | 
CCOC(C(=O)Nc1cc(Cl)ccc1Cl)c1ccnc2ccccc12 (stereo not drawn) | 14 µM | 15 µM | 1 |  |  | 
CCOC(C(=O)Nc1cnc2ccccc2c1)c1ccc(Cl)c(Cl)c1 (stereo not drawn) | 13 µM | 5.9 µM |  |  |  | 
CCOC(C(=O)Nc1ccnc2ccccc12)c1ccc(Cl)c(Cl)c1 (stereo not drawn) | 3.2 µM | 1.7 µM | 0.53 | 27 min | 30 min | 
CCOC(C(=O)Nc1ccc(Cl)c(Cl)c1)c1ccnc2ccccc12 (stereo not drawn) | 15 µM | 12 µM | 0.8 |  |  | 
CCOC(C(=O)Nc1ccc(Cl)cc1Cl)c1ccnc2ccccc12 (stereo not drawn) | 6.9 µM | 1.8 µM | 0.26 | > 60 min | > 60 min | 
CCOC(C(=O)Nc1ccc(Cl)cc1)c1ccc(Cl)cc1 (stereo not drawn) | 7.3 µM | 11 µM | 1.5 |  |  | 0%
CCOC(C(=O)Nc1cccc2ncccc12)c1ccc(Cl)c(Cl)c1 (stereo not drawn) | > 27 µM | > 27 µM |  |  |  | 
CCOC(C(=O)Nc1ccc2ncccc2c1)c1cc(Cl)ccc1Cl (stereo not drawn) | > 17 µM | > 17 µM |  |  |  | 
CCOC(C(=O)Nc1ccc2ccccc2n1)c1ccc(Cl)c(Cl)c1 (stereo not drawn) | 19 µM | 15 µM | 0.76 |  |  | 
CCOC(C(=O)Nc1cnc2ccccc2c1)c1cc(Cl)ccc1Cl (stereo not drawn) | 6.7 µM | 9.6 µM | 1.4 | 27 min | 9 min | 
CCOC(C(=O)Nc1ccc(Cl)c(Cl)c1)c1cnc2ccccc2c1 (stereo not drawn) | 18 µM | 13 µM | 0.71 |  |  | 
